Eleven molecules from ChEMBL document CHEMBL3864132, “Free fatty acid receptor 1 (GPR40) agonists containing spirocyclic periphery inspired by LY2881835” (Bioorg Med Chem, 2016) can be followed below.

In data set [1] the target is T1, Free fatty acid receptor 1 (Homo sapiens, UniProt O14842). In words: Agonist activity at human FFA1 receptor expressed in CHO cells assessed as induction of Ca2+ flux by fluo-8 dye based FLIPR assay. The class given is functional, cell-based. The essentials:
(§1)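 CHO cells stably expressing human GPR40 seeded 24 h before assay, loaded 1 h with Fluo-8 calcium dye, read on FLIPR. Agonist response taken as maximum fluorescence change over baseline; concentration-response curves fitted for EC50. Efficacy expressed relative to GW9508 at 5 μM.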

Data set [2] has as its target T1, Free fatty acid receptor 1. Description: Agonist activity at human FFA1 receptor expressed in CHO cells assessed as induction of Ca2+ flux by fluo-8 dye based FLIPR assay relative to GW9508. The class given is functional, cell-based. A digest of the protocol:
as §1

A short description of data set [3]: Apparent permeability from apical to basolateral side in human Caco2 cells at 10 uM by HPLC-MS analysis. The data set is classed as ADME, cell-based. The following applies: Caco-2. A digest of the protocol: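 Apical-to-basolateral transport across Caco-2 monolayers, integrity checked by TEER in every well. Compound at 10 μM, acceptor concentrations by HPLC-MS. Papp = (VA/(area × time)) × ([drug]acc/[drug]initial,donor), insert area 0.31 cm², in 10^-6 cm/s. Mean of n = 2.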

For data set [4], the target named is T1, Free fatty acid receptor 1. In words: Agonist activity at FFA1 receptor (unknown origin). A digest of the protocol: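 Read-out on FLIPR as maximum fluorescence change over baseline. Dose-response testing gave EC50 from curve fitting. Efficacy is expressed as % of GW9508 reference agonist used at 5 μM.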
Data set [5] addresses T2, Free fatty acid receptor 3 (Homo sapiens, UniProt O14843).
T2 sequence (O14843 whole entry): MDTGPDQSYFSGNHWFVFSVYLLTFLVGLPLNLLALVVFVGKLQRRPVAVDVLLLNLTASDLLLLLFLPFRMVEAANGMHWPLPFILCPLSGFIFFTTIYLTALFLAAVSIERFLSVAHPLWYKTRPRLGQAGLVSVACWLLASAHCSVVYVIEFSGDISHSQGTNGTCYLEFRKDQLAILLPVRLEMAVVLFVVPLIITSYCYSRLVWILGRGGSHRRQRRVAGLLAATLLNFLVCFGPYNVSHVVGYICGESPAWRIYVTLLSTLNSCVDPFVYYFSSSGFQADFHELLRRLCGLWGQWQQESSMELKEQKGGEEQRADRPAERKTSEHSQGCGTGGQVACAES
In words: Agonist activity at human FFA3 receptor expressed in CHO cells assessed as induction of Ca2+ flux by fluo-8 dye based FLIPR assay. The class given is functional, cell-based. A digest of the protocol: (§2)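 CHO lines stably expressing the respective receptor (GPR43, GPR41 or GPR120) used for specificity screening. Cells loaded 1 h with Fluo-8 calcium dye and read by FLIPR; maximum fluorescence change over baseline taken as agonist response.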

Data set [6] concerns the target T3, Free fatty acid receptor 2 (Homo sapiens, UniProt O15552).
T3 sequence (O15552 whole entry): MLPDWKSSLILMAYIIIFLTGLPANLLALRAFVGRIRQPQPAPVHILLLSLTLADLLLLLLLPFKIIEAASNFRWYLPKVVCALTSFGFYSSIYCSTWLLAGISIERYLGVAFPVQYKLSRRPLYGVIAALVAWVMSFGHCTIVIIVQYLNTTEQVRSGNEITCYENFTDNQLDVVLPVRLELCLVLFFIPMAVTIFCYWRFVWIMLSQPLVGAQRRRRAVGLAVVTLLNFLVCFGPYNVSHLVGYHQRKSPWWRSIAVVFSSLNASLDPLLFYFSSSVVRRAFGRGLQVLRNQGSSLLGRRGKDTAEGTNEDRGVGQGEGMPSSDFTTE
In words: Agonist activity at human FFA2 receptor expressed in CHO cells assessed as induction of Ca2+ flux by fluo-8 dye based FLIPR assay. The class given is functional, cell-based. A digest of the protocol:
as §2

Data set [7] has as its target T4, Free fatty acid receptor 4 (Homo sapiens, UniProt Q5NUL3).
T4 sequence (Q5NUL3 whole entry): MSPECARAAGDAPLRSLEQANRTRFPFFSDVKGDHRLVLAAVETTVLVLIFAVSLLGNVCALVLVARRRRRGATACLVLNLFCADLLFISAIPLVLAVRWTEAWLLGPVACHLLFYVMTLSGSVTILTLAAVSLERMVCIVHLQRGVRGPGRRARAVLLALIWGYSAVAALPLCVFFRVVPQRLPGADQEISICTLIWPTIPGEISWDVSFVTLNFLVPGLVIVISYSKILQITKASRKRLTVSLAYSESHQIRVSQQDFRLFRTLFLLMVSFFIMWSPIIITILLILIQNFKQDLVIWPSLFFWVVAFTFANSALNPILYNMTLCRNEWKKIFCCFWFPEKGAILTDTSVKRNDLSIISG
Description: Agonist activity at human FFA4 receptor expressed in CHO cells assessed as induction of Ca2+ flux by fluo-8 dye based FLIPR assay. The class given is functional, cell-based. A digest of the protocol: as §2

Data set [8] is described as follows: Protein binding in human plasma at 1 uM after 5 hrs by HPLC-MS/MS analysis. The class given is ADME, cell-free. Particulars: read-out: PPB (converted). The essentials:
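Equilibrium dialysis (12–14 kDa MWCO) of plasma spiked at 1 μM (1% solvent) against PBS pH 7.4, 5 h at 37°C with shaking, quadruplicates. Chambers matrix-matched, precipitated with acetonitrile and analysed by HPLC-MS/MS. Bound % = (1 − buffer/plasma peak area) × 100; recovery checked against undialyzed spiked plasma.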

Data set [9] in a line: Intrinsic clearance in BALB/c mouse liver microsomes at 2 uM up to 40 mins by HPLC-MS analysis. The class given is ADME. A digest of the protocol: (§3)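 Pooled liver microsomes from male BALB/c mice at 0.42 mg protein/ml in 100 mM potassium phosphate pH 7.4 with MgCl2, NADPH and a G6P/G6PDH regenerating system. Compound 2 μM (1.6% solvent), 37°C, five time points over 40 min, duplicates. Quenched in acetonitrile, analysed by HPLC-MS/MS. kel from ln(AUC) versus time; T1/2 = 0.693/kel; CLint scaled to incubation volume per mg microsomes.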

Data set [10] in a line: Half life in BALB/c mouse liver microsomes at 2 uM by HPLC-MS analysis. The data set is classed as ADME. A digest of the protocol: as §3
A short description of data set [11]: Kinetic aqueous solubility of the compound in PBS buffer […] at pH 7.4 after 2 hrs by UV-Visible spectrophotometric analysis. The class given is physicochemical. The following applies: read-out: Kinetic_solubility. A digest of the protocol:
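Equilibrated 2 h at 25°C with shaking, then filtered. Filtrates read by UV-Vis scan against 0–400 μM calibration curves in methanol/PBS.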

Each structure is given as a SMILES string.

T1 sequence (O14842 whole entry): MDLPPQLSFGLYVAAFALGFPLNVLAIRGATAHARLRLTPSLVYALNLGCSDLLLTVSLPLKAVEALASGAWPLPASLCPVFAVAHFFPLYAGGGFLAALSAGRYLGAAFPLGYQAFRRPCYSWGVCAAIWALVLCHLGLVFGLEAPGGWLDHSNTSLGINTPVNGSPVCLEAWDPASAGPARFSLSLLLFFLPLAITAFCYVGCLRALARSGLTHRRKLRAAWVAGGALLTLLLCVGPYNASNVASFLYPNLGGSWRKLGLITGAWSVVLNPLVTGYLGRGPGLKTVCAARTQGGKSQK

Turning to `COCCc1noc(CC2CCOC3(CCN(Cc4ccc(COc5ccc(CCC(=O)O)cc5)cc4)CC3)C2)n1` (stereo not drawn), in [1], the EC50 was > 20000 nM.
Same read-out and setting: with `O=C(O)CCc1ccc(OCc2ccc(CN3CCC4(CC3)CC(OCC3CC3)CCO4)cc2)cc1` (stereo not drawn) the figure was > 20000 nM.
Regarding `O=C(O)CCc1ccc(OCc2ccc(CN3CCC4(CC3)CC(Cc3ccccc3F)CCO4)cc2)cc1` (stereo not drawn), in [1], the EC50 is 810 nM. For the same molecule, the Emax in [2] turned out to be 95%.
As for `CC1CCOC2(CCN(Cc3ccc(COc4ccc(CCC(=O)O)cc4)cc3)CC2)C1` (stereo not drawn), the EC50 in data set [1] is > 20000 nM.
Turning to `O=C(O)CCc1ccc(OCc2ccc(CN3CCC4(CC3)CC(OCc3ccccc3)CCO4)cc2)cc1` (stereo not drawn), the EC50 in [1] amounted to 1160 nM. In [2], the Emax was determined as 100%.
On to `CC(C)NCC(O)COc1cccc2ccccc12` (stereo not drawn) [PROPRANOLOL], for which the Papp A→B at 10 µM in [3] was determined as 28 ×10⁻⁶ cm/s.
In turn, `CC#C[C@@H](CC(=O)O)c1ccc(OCc2ccc(CN3CCC4(C=Cc5ccccc54)CC3)cc2)cc1` [LY2881835] yielded an EC50 in data set [4] of 233 nM.
`Cc1ccc(CC2CCOC3(CCN(Cc4ccc(COc5ccc(CCC(=O)O)cc5)cc4)CC3)C2)cc1.Cl` (stereo not drawn): the EC50 in data set [5] was > 10 µM; in data set [6] it was > 10 µM; in data set [1], 77 nM; in data set [7], > 10 µM. Besides, the fraction unbound at 5 h, 1 µM in [8] is 0.002. The Papp A→B at 10 µM in [3] was determined as 10.4 ×10⁻⁶ cm/s. Further, in data set [2], the Emax was 74%. This molecule registered a CLint at 40 min, 2 µM in data set [9] of 173 µL/min/mg. Moreover, the half-life at 2 µM in [10] stood at 9.6 min. Moreover, the solubility kinetic at 2 h in data set [11] came to 69 µM.
Regarding `O=C(O)CCc1ccc(OCc2ccc(CN3CCC4(CC3)CC(OCc3ccc(F)cc3)CCO4)cc2)cc1` (stereo not drawn), the EC50 in data set [1] amounted to 2010 nM. Besides, the Emax in data set [2] came out at 75%.
As for `COc1ccc(CC2CCOC3(CCN(Cc4ccc(COc5ccc(CCC(=O)O)cc5)cc4)CC3)C2)cc1.Cl` (stereo not drawn), the EC50 in data set [5] is > 10 µM; in data set [6], > 10 µM; in data set [1] it was 280 nM; in [7], > 10 µM. For the same molecule, in data set [8], the fraction unbound at 5 h, 1 µM was 0.007. In addition, the Papp A→B at 10 µM in data set [3] stood at 15.8 ×10⁻⁶ cm/s. The Emax in data set [2] is 100%. For the same molecule, the CLint at 40 min, 2 µM in data set [9] is 141 µL/min/mg. This molecule also gave a half-life at 2 µM in data set [10] of 11.8 min. For the same molecule, in data set [11], the solubility kinetic at 2 h was 42 µM.
For the molecule `O=C(O)CCc1ccc(OCc2ccc(CN3CCC4(CC3)CC(Cc3nc(C5CC5)no3)CCO4)cc2)cc1` (stereo not drawn), the EC50 in [1] was determined as 4540 nM. In addition, the Emax in data set [2] turned out to be 53%.
